Experimental findings from ChEMBL document CHEMBL3751740, “New MKLP-2 inhibitors in the paprotrain series: Design, synthesis and biological evaluations” (Bioorg Med Chem, 2016) are described below.

Molecules are shown by their SMILES.

Assay [1] addresses T1, Chromosome-associated kinesin KIF4A (Homo sapiens) (UniProt O95239).
T1 sequence (whole entry): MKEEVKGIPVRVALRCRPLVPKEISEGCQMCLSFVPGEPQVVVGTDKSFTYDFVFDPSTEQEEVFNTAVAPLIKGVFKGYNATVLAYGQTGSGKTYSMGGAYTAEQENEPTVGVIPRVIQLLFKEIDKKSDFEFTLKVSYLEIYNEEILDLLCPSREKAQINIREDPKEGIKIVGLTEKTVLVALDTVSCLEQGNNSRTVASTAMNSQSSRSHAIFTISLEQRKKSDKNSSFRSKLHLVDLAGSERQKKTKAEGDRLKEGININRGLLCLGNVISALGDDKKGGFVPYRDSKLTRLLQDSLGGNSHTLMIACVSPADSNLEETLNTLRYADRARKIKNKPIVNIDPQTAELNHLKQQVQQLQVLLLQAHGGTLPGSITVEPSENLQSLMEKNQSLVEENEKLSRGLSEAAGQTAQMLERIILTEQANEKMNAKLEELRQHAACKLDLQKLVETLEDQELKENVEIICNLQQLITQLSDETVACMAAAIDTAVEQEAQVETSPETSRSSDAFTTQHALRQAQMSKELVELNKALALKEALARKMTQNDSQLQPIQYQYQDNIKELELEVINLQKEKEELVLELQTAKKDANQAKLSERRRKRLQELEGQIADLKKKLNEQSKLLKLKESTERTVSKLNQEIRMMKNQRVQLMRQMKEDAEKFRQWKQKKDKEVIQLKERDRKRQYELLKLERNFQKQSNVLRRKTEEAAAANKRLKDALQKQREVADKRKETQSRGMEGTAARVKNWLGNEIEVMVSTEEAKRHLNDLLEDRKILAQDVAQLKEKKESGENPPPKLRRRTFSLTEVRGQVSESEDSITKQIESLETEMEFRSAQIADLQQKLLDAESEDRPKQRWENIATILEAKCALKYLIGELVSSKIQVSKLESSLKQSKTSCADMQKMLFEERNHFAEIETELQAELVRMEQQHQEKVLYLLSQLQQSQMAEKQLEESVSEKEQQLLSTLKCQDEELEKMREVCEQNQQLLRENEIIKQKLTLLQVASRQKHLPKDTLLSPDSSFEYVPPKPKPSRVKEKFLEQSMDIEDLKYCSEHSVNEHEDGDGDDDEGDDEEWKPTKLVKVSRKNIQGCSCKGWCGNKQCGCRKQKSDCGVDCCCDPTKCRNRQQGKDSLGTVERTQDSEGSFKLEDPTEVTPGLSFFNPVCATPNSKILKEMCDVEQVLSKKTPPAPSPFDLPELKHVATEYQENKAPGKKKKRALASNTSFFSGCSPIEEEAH
Nature of the assay: Inhibition of porcine brain microtubule-stimulated human recombinant GST-tagged Kif4A ATPase activity at 15 uM by microplate reader in presence of Mg2+ ATP relative to control. The method, boiled down:
(§1)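 Each kinesin motor domain was tested against MT-stimulated ATPase at 22 °C in triplicate, with compounds at 15 µM. Buffer was 7.5 mM PIPES-NaOH pH 7.0 with MgCl2, Taxol, ELIPA reagents and 1.25 mg/mL MTs. Reactions were started with 1 mM Mg2+ATP and read kinetically at 360 nm. Monastrol and AMP-PNP (1 mM) were the controls.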

In assay [2] the target is T2, Kinesin-like protein KIF11 (Homo sapiens) (UniProt P52732).
T2 sequence (whole entry): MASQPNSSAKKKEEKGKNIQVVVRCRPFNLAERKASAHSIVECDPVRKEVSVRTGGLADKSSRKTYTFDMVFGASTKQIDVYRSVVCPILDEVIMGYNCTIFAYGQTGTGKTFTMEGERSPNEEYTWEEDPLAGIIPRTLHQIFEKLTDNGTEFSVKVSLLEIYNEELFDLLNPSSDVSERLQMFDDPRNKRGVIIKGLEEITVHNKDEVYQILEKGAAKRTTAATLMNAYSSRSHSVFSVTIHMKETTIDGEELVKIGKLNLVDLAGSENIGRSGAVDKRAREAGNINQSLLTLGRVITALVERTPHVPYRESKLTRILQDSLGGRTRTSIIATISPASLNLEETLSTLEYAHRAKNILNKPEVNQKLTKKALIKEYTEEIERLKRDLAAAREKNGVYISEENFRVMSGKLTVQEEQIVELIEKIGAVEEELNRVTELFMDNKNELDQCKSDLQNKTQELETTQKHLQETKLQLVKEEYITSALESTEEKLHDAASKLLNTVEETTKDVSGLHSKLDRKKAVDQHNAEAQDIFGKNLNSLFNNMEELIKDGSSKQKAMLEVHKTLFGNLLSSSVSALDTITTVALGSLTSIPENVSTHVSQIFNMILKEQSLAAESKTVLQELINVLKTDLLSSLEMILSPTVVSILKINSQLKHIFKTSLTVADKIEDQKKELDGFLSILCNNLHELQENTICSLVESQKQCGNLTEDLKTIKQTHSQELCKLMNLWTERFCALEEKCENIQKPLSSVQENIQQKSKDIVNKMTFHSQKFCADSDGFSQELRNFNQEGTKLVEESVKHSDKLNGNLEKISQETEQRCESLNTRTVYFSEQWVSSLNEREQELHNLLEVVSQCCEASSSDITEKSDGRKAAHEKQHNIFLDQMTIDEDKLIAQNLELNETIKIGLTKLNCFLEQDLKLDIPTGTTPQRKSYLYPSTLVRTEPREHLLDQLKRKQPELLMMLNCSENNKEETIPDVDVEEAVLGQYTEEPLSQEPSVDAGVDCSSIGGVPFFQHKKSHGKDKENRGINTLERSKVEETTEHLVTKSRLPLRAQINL
Nature of the assay: Inhibition of porcine brain microtubule-stimulated human recombinant GST-tagged Eg5 ATPase activity at 15 uM by microplate reader in presence of Mg2+ ATP relative to control. The method, boiled down: as §1

For `N#C/C(=C\c1ccc2c(c1)OCO2)c1c[nH]c2ccccc12`, the inhibition in assay [1] and in assay [2] was less than 20% throughout.

For `N#C/C(=C\c1cccnc1)c1c[nH]c2ccc(OCc3ccccc3)cc12`, the inhibition in assay [1] and in assay [2] was less than 20% throughout.

For the molecule `COc1ccc2c(/C(C#N)=C/c3cccnc3)c[nH]c2c1`, the inhibition in assay [1] and in assay [2] was less than 20% in each case.

`CCOC(=O)C1=C(C)NC(=S)NC1c1cccc(O)c1` (configuration not stated): the results for the inhibition in assay [1] and in assay [2] were less than 20% and more than 30%, respectively.

With `COc1cccc2[nH]cc(/C(C#N)=C/c3cccnc3)c12`, the inhibition in assay [1] and in assay [2] was less than 20% in each case.

In the case of `COc1ccc2[nH]cc(/C(C#N)=C/c3cccnc3)c2c1`, the inhibition in assay [1] and in assay [2] was less than 20% throughout.
